Measured values from ChEMBL document CHEMBL2203205 (Eur J Med Chem, 2012).

How the values were obtained:
[1] = Volume of distribution at steady state in Sprague-Dawley rat at 3 mg/kg, iv; format: ADME, organism-based; parameters: dose 3 mg/kg, route intravenous; details: in vivo, read-out: Vdss
Summary of the method: (§1)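 Male Sprague-Dawley rats dosed intravenously (3 mg/kg) and orally (10 mg/kg). PK parameters came from non-compartmental analysis of plasma concentration vs time curves.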

[2] = Cmax in Sprague-Dawley rat at 10 mg/kg, po; format: ADME, organism-based; parameters: dose 10 mg/kg, route oral; details: in vivo; summary of the method: as §1
[3] = Oral bioavailability in Sprague-Dawley rat at 10 mg/kg; format: ADME, organism-based; details: in vivo; summary of the method: as §1
[4] = biological target: Voltage-gated inwardly rectifying potassium channel KCNH2 (Homo sapiens, UniProt Q12809); assay: Displacement of [3H]astemizole from human recombinant ERG expressed in HEK293 cells; format: cell-based
Voltage-gated inwardly rectifying potassium channel KCNH2, sequence (Q12809 whole entry): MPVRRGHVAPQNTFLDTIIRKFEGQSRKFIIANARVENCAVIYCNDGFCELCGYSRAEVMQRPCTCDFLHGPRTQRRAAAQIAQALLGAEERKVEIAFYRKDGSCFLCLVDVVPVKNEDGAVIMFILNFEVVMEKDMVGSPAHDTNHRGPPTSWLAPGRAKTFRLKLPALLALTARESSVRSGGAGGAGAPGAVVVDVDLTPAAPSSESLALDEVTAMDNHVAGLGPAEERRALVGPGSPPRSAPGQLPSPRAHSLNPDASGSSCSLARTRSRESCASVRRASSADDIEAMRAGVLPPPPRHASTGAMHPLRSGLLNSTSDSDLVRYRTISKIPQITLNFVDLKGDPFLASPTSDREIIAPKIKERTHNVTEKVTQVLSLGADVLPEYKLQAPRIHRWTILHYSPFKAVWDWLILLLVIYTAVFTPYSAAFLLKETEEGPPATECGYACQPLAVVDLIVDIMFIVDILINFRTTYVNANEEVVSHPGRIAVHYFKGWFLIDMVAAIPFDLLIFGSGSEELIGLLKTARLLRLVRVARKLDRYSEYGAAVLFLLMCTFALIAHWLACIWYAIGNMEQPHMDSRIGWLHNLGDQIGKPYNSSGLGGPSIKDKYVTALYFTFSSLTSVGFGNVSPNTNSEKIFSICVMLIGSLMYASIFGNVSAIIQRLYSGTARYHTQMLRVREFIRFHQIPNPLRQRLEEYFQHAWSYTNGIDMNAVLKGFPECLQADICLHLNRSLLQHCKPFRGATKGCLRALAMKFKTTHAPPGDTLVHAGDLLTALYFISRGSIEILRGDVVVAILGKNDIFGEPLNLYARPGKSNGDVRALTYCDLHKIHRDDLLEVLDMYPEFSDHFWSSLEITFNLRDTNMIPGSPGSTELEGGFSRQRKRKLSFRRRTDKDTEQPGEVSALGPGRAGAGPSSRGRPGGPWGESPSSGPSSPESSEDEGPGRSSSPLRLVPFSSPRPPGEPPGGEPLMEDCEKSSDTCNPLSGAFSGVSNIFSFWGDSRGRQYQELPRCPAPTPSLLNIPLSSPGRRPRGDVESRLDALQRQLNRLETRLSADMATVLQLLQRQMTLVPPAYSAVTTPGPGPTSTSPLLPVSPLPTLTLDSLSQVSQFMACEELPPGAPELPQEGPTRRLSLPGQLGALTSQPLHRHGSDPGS
Summary of the method: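 Binding was run in human recombinant HEK-293 cells with [3H]astemizole at 2 nM, incubated 75 min at 22 °C, with astemizole as reference. Nonspecific binding was taken with excess unlabelled ligand. Results were given as percent inhibition of control specific binding.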

[5] = Clearance in Sprague-Dawley rat at 3 mg/kg, iv; format: ADME, organism-based; parameters: dose 3 mg/kg, route intravenous; details: in vivo; summary of the method: as §1
[6] = biological target: T1, Alpha-1A adrenergic receptor (Homo sapiens, UniProt P35348); assay: Inhibition of alpha1A adrenergic receptor
T1 sequence (P35348 whole entry): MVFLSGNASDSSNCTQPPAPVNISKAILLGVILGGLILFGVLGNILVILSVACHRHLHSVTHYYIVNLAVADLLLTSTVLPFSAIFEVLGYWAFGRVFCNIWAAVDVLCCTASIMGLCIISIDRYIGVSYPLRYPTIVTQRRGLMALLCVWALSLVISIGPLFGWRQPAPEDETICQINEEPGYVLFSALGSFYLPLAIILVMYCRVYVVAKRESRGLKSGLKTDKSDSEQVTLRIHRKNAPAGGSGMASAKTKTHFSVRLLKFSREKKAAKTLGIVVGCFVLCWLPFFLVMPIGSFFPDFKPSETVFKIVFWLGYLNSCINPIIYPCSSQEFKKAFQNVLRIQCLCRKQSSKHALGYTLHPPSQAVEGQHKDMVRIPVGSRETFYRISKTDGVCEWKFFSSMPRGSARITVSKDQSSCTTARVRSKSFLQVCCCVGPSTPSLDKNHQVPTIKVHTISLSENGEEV
Summary of the method: (§2)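 Radioligand competition binding, run first as a single-concentration broad screen at […], then as concentration-response for follow-up targets, with the reference compound tested in parallel. Specific binding is total minus binding in excess unlabelled ligand, expressed as % of control specific binding. IC50 and Hill coefficient come from non-linear Hill-equation regression of competition curves built from mean replicate values.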

[7] = biological target: T2, Alpha-2C adrenergic receptor (Homo sapiens, UniProt P18825); assay: Inhibition of alpha2C adrenergic receptor; summary of the method: as §2
T2 sequence (P18825 whole entry): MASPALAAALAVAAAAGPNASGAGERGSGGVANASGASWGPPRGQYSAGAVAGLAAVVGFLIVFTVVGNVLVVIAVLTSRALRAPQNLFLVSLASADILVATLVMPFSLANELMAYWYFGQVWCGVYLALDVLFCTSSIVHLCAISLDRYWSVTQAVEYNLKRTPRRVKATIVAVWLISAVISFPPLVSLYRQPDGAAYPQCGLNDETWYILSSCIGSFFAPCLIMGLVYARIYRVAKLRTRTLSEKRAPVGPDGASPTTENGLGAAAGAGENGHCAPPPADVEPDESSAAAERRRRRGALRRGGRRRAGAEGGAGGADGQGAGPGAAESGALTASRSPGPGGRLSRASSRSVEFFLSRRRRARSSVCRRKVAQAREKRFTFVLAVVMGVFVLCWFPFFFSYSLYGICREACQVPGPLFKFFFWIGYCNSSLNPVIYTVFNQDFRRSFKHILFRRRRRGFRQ

[8] = biological target: Cytochrome P450 2D6 (Homo sapiens, UniProt P10635); assay: Inhibition of human CYP2D6; format: ADME
Cytochrome P450 2D6, sequence (P10635 whole entry): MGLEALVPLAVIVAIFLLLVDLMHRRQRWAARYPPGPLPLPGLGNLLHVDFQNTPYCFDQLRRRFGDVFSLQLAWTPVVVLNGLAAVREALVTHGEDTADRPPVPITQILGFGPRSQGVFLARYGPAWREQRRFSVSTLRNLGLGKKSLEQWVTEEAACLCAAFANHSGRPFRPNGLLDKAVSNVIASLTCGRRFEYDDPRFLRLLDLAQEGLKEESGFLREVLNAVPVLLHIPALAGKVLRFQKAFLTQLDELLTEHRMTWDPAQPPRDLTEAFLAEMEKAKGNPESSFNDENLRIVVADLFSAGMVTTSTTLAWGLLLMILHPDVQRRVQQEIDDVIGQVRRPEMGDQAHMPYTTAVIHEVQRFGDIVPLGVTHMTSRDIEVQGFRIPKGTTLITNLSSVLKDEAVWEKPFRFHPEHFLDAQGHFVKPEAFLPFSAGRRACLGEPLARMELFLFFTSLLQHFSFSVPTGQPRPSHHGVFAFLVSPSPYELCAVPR

[9] = biological target: T3, Muscarinic acetylcholine receptor M1 (Homo sapiens, UniProt P11229); assay: Inhibition of muscarinic M1 receptor; summary of the method: as §2
T3 sequence (P11229 whole entry): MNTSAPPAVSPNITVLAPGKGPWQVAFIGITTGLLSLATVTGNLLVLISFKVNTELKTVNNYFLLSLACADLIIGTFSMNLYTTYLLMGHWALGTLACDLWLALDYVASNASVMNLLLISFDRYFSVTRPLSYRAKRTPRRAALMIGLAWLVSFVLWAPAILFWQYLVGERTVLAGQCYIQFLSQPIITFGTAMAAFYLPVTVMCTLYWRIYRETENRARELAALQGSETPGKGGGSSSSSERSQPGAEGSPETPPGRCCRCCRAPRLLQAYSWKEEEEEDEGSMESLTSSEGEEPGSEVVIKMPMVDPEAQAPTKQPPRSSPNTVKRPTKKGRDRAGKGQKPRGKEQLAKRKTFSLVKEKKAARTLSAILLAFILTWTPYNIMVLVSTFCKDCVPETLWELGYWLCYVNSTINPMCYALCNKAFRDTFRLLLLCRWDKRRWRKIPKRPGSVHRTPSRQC

[10] = biological target: T4, Alpha-2B adrenergic receptor (Homo sapiens, UniProt P18089); assay: Inhibition of alpha2B adrenergic receptor
T4 sequence (P18089 whole entry): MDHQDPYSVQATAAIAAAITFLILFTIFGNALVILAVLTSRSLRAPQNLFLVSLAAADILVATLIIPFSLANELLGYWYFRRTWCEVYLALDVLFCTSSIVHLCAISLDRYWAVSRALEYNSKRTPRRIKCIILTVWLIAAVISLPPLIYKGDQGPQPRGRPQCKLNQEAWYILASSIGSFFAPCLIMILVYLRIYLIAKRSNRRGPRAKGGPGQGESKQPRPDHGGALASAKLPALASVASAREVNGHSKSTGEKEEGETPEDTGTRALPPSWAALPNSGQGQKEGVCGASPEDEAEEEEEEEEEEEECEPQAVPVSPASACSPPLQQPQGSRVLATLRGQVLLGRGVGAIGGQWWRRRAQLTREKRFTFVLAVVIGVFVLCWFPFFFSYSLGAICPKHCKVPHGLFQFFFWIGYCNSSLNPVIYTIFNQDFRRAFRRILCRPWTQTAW
Summary of the method: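 Binding assay from a broad screen, with a reference compound tested concurrently. Specific binding was total minus nonspecific binding (excess unlabelled ligand). IC50 and Hill coefficient came from non-linear regression of competition curves using mean replicate values.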

**Q.** With `N=C(Nc1ccc2c(c1)CCN2C1CCNCC1)c1cccs1` as the molecule, how does the Vd [1] read?
**A.** The Vd was 330 L/kg.

**Q.** What about the Cmax [2] of the same molecule?
**A.** Its Cmax is 101 ng/mL.

**Q.** What about the bioavailability [3] of the same molecule?
**A.** Its bioavailability is 91%.

**Q.** And the IC50 [4]?
**A.** Its IC50 is 160 µM.

**Q.** What about the clearance [5] of the same molecule?
**A.** The clearance was 420 mL/min/kg.

**Q.** What about the IC50 [6] of the same molecule?
**A.** The IC50 was 1.9 µM.

**Q.** What about the IC50 [7] of the same molecule?
**A.** The IC50 was 11 µM.

**Q.** What about the IC50 [8] of the same molecule?
**A.** The IC50 was 0.75 µM.

**Q.** What about the IC50 [9] of the same molecule?
**A.** The IC50 was 8.6 µM.

**Q.** And the IC50 [10]?
**A.** The IC50 was 32 µM.
